Test results taken from PubChem BioAssay.
The source made the active and inactive calls.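 The calls were made as follows, unless noted: active = inhibition at or above 50% relative to wild type and mutant plate controls; inactive = inhibition below 50%.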

What was measured:
[1] = inhibitors of TNFa-induced NFkB p65 translocation, primary screen, imaging, HUVEC, MLSMR starter and 10KST1 sets (AID 438;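 active = inhibition above 20% together with a positive visual image hit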;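 also: compound added about 3h40 before a 20 min TNFalpha stimulation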;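 as to inhibition: signal is the nuclear over cytoplasmic p65 intensity ratio per well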); conditions: HUVEC TNFa-induced p65 nuclear translocation; cell count: measured here: nuclei count (cytotoxicity indicator), at 2.08 µM; inhibition: at 2 µM, stronger effect = higher value, 0% TNFa-plus-vehicle, 100% no-TNFa wells
[2] = inhibitors of E-selectin induction by TNFa, primary screen, imaging, HUVEC, immunofluorescence, MLSMR starter and 10KST1 sets (AID 487;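 active = visually confirmed hit in the image check and inhibition above 20%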;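 as to inhibition: signal is fraction of cell area covered by stained E-selectin grains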;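 as to nuclei count: 100% = median nuclei count of all wells on the same plate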); conditions: HUVEC TNFalpha-induced E-selectin immunofluorescence imaging, at 2 µM; inhibition: stronger effect = higher value; nuclei count: measured here: cell number, toxicity
[3] = DUSP6 inhibitors restoring Erk phosphorylation by chemical complementation, primary imaging in DUSP6-transfected HeLa (AID 609;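 active = compounds giving at least 50% inhibition in the cell-based MKP-3 phosphatase rescue imaging test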;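 as to inhibition: phospho-Erk level distribution per well compared with pooled transfected vehicle control wells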); conditions: HeLa MKP-3 transfected, phospho-Erk imaging KS statistic, at 10 µM, cells stimulated with TPA for 15 min
[4] = target: Dual specificity protein phosphatase 6 (Homo sapiens) (UniProt Q16828); assay: as above; conditions: HeLa MKP-3 transfected, phospho-Erk imaging KS statistic; at 10 µM; stronger effect = higher value; cells stimulated with TPA for 15 min
Chain of Dual specificity protein phosphatase 6 (Homo sapiens) (Q16828 whole entry, looked up): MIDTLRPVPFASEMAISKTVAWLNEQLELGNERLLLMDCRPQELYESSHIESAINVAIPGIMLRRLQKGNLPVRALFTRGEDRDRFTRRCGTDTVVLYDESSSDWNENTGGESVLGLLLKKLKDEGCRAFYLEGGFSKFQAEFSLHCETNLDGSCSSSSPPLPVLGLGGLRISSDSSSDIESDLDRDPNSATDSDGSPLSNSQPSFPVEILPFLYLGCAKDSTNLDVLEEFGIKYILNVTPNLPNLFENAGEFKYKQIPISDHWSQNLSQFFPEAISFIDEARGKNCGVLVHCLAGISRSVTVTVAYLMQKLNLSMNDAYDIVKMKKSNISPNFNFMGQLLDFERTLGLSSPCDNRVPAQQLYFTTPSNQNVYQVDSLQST

[5] = target: Voltage-gated potassium channel subunit beta-2 (Rattus norvegicus) (UniProt P62483); assay: KvBeta enzyme negative modulators, primary screen, biochemical, NADPH fluorescence (AID 622;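 active = fluorescence slope higher than the sample average by over 3 SD, cut at about -0.22 in these data, passing the limit was not always enough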;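 also: slope of raw intensity against log time taken from 70 to 1610 s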); conditions: recombinant KvBeta, 4-cyanobenzaldehyde reduction, at 10 µM, stronger effect = higher value
Chain of Voltage-gated potassium channel subunit beta-2 (Rattus norvegicus) (P62483 whole entry, looked up): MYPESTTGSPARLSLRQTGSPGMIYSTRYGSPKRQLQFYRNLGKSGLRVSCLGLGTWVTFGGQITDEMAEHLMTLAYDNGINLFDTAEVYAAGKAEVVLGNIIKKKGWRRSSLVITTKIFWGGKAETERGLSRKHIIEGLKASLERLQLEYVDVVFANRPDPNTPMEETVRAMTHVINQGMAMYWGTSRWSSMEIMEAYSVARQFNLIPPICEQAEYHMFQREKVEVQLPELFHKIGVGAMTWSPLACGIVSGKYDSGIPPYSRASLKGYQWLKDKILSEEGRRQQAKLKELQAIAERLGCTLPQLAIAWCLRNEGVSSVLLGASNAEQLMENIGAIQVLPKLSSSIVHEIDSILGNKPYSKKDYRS

[6] = target: Voltage-gated potassium channel subunit beta-2 (Rattus norvegicus) (UniProt P62483); assay: KvBeta positive modulators, primary screen, biochemical, NADPH fluorescence (AID 623;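 active = NADPH fluorescence slope more negative than the mean of all samples by about 3 SD, 99.7% confidence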;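 also: fluorescence intensity change per second fitted from 20 to 320 s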); conditions: Recombinant KvBeta, NADPH fluorescence decrease slope, 10 min; at 10 µM; stronger effect = lower value
[7] = target: Alpha-2C adrenergic receptor (Homo sapiens) (UniProt P18825); assay: modulators of alpha2C/GIRK thallium flux, primary screen, cell-based, HEK293 alpha2C/GIRK1/2 (AID 624;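 active = fluorescence slope after compound addition differing from the mean of all screened samples at 99.7% confidence, in either direction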;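 also: slope of fluorescence ratio to pre-addition baseline per second over 15 to 24 s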); conditions: thallium flux BTC fluorescence, at 10 µM, actives lie on both sides
Chain of Alpha-2C adrenergic receptor (Homo sapiens) (P18825 whole entry, looked up): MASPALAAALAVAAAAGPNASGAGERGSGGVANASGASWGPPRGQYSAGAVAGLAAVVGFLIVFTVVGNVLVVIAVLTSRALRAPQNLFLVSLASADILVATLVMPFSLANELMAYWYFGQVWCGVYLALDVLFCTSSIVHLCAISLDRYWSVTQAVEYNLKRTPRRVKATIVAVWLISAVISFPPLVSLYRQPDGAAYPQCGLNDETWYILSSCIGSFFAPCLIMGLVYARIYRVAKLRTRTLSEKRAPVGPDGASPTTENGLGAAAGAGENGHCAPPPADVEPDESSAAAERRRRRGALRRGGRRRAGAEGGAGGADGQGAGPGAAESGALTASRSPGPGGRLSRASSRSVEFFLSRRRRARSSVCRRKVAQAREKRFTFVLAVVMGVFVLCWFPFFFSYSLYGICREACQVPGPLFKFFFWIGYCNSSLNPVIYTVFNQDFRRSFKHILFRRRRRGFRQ

[8] = inhibitors of larval lipid processing in zebrafish, primary screen, whole organism, PED6 fluorescence, gall bladder and intestine (AID 686;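 active = a full or partial loss of lipid-probe fluorescence in the fish gall bladder, intestine or both, judged by eye; inactive = no fluorescence loss, or compound toxic to the fish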;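 also: larvae 5 to 7 days old with five fish per well; signal comes from phospholipase A2 cleavage of quenched PED6 carried via bile; overnight exposure to compound and PED6 before scoring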); conditions: Zebrafish larvae PED6 lipid processing, fluorescence scoring; screened at 20 µM (by protocol)
Method in brief: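 system = live zebrafish larvae aged 5-7 days, whole organism | probe or stimulus = ingested quenched lipid PED6 at 100 nM | doses = 20 µM single dose | timing = overnight exposure | detection = fluorescence microscopy with visual scoring of gall bladder and intestine | read-out = visual per-well fluorescence inhibition score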

[9] = inhibitors of Chlamydomonas gravitaxis, primary screen, whole organism, Chlamydomonas reinhardtii, WT vs cilia-less mutant, absorbance, 96-well (AID 463189); conditions: OD600 absorbance, 2 days, at 10 µM, stronger effect = higher value;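 also: 0% = wild type cc124 cells in DMSO and 100% = ciliumless bld1 mutant cells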
[10] = measured here: cell density z-score
[11] = measured here: nuclear c-Myc green intensity z-score
[12] = measured here: nuclear pErk red intensity z-score, stronger effect = higher value

Row | Structure (SMILES) | cell count [1] | inhibition [1] | inhibition [2] | nuclei count [2] | z-score [3, 10] | z-score [3, 11] | z-score [3, 12] | inhibition [4] | fluorescence slope [5] | NADPH fluorescence slope [6] | slope [7] | outcome [8] | inhibition [9]
1 | Cc1ccc(N2C(=O)[C@@H]3[C@H](C2=O)C2CCCN2[C@@H]3C(=O)c2ccccc2)cc1 (some centres undefined) | 329 | -6.6% (inactive) | -25.8% (inactive) | 146% | 1.29 | -0.857 | 1.07 | -8.59% (inactive) | -0.42 (inactive) | -0.000146 (inactive) | 0.00854 (inactive) | inactive | 0.279% (inactive)
2 | CCCOc1ccc(Cn2c(O)cc(=O)[nH]c2=O)cc1 | 568 | 0% (inactive) | -90.4% (inactive) | 188% | -0.648 | -0.788 | 0.279 | -8.95% (inactive) | -0.372 (inactive) | -3.5e-05 (inactive) | 0.00508 (inactive) | inactive | -1.95% (inactive)
3 | O=S(CCc1ccncc1)Cc1ccccc1 (centres undefined) | 337 | -23.4% (inactive) | -114% (inactive) | 140% | -0.83 | 1.38 | 2.01 | -14% (inactive) | -0.427 (inactive) | -0.000147 (inactive) | 0.00701 (inactive) | inactive | -11.4% (inactive)
4 | CCCCCCc1cc2cc(C(=O)NC)c(=N)oc2cc1O | 346 | -2% (inactive) | -68.8% (inactive) | 90.1% | -0.814 | 2.52 | -2.41 | 13.2% (inactive) | -0.446 (inactive) | -6.7e-05 (inactive) | 0 (inactive) | inactive | -9.65% (inactive)
5 | CC(=O)OCc1c(COC(C)=O)[n+](=O)c2ccccc2n1[O-] | 523 | -7% (inactive) | -114% (inactive) | 156% | 0.0201 | -0.163 | -0.453 | 2.46% (inactive) | -0.322 (inactive) | 1.5e-05 (inactive) | 0.00492 (inactive) | inactive | 17% (inactive)
6 | Cc1nc(SCC(N)=O)[nH]c(=O)c1Cc1ccc(OC(C)C)cc1 | 585 | 5.2% (inactive) | 22.1% (inactive) | 150% | -0.515 | 0.503 | 0.0528 | 3.5% (inactive) | -0.331 (inactive) | 2.9e-05 (inactive) | 0.00497 (inactive) | inactive | -1.58% (inactive)
7 | CSc1nc(N)c(C#N)c(-c2ccccc2Cl)c1C#N | 361 | -5.2% (inactive) | 16.8% (inactive) | 95% | -2.2 | 1.67 | -0.0312 | -2.07% (inactive) | -0.456 (inactive) | -0.000311 (inactive) | 0.00479 (inactive) | inactive | -18.7% (inactive)
8 | Cc1cc(=O)n2[nH]cnc2n1 | 517 | -4.6% (inactive) | -138% (inactive) | 125% | 1.56 | -0.453 | -0.845 | 5.57% (inactive) | -0.502 (inactive) | -0.000147 (inactive) | 0.00471 (inactive) | inactive | -0.839% (inactive)
9 | O=C1CCC(=O)N1c1nc2nc(-c3ccccc3)cc(-c3ccccc3)n2n1 | 360 | -6.9% (inactive) | -15.6% (inactive) | 91% | -0.411 | 1.12 | 0.232 | 5.42% (inactive) | -0.467 (inactive) | -3e-05 (inactive) | 0.00473 (inactive) | inactive | 46.1% (inactive)
10 | CCOP(=O)(c1ccccc1)C1(C#N)CCCC1 (centres undefined) | 492 | -9.6% (inactive) | -215% (inactive) | 150% | -1.11 | -1.86 | 0.943 | -3.98% (inactive) | -0.513 (inactive) | -0.000169 (inactive) | 0.00467 (inactive) | inactive; toxic | 4.97% (inactive)
11 | CNC(=O)c1ncnnc1N(C)C(=O)NCc1ccccc1 | 506 | -21% (inactive) | -54.6% (inactive) | 134% | 0.229 | 0.0819 | -1.12 | -9.66% (inactive) | -0.531 (inactive) | -2.3e-05 (inactive) | 0.00729 (inactive) | inactive | 9.13% (inactive)
12 | CCOC(=O)CC(=O)CSc1nc2c(cc1C#N)CCCCCC2 | 706 | -1.3% (inactive) | 25.1% (inactive) | 180% | -0.436 | -0.188 | -0.491 | -8.95% (inactive) | -0.285 (inactive) | -5.2e-06 (inactive) | 0.00458 (inactive) | inactive | 0.237% (inactive)
13 | Cn1c2ccccc2c2nn(-c3ccccc3)c(=O)cc21 | 304 | -5% (inactive) | -28.5% (inactive) | 94.5% | -1.04 | 0.853 | -0.375 | -8.59% (inactive) | -0.441 (inactive) | -0.000115 (inactive) | 0.00467 (inactive) | inactive | -13.4% (inactive)
